Measured values reported in ChEMBL document CHEMBL3045579, “Herbicidal activity of cineole derivatives” (2010).
Activity calls are given as the source filed them. The calls are words filed in the database; no cut-off is given here.

Each molecule was assayed on Radish (assay: Pre-emergence herbicidal activity against Raphanus sativus var.Long scarlet (radish) seeds assessed as seed germination at 0.1 mol/l at 25 degC after 72 hr by laboratory-based agar medium bioassay relative to 1,8-Cineole).
Assay type: functional
Outline: (§1)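 Agar-plate assay as above: compound in organic solvent evaporated onto Ca/B water agar, 10 seeds × 5 dishes, 72 h at 25 °C in light. Germination, root length or shoot length at 0.1 mol L^-1 expressed relative to 1,8-cineole.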

| Structure (SMILES) | Ratio | inhibition |
| --- | --- | --- |
| CC(C)[C@]12CC[C@@](C)(O1)[C@H](O)C2 (racemic) [2-Exo-hydroxy-1,4-cineole] | 13.1 |  |
| CC(=O)O[C@@H]1C[C@@]2(C(C)C)CC[C@@]1(C)O2 (racemic) [2-exo-acetoxy-1,4-cineole] | 7.5 |  |
| CCCC(=O)O[C@@H]1C[C@@]2(C(C)C)CC[C@@]1(C)O2 (racemic) [2-exo-butoxy-1,4-cineole] |  | Active |

What follows are molecules tested on Lolium rigidum (assay: Pre-emergence herbicidal activity against Lolium rigidum seeds assessed as concentration required to suppress shoot growth at 25 degC after 72 hr by laboratory-based agar medium bioassay).
Assay type: functional

| Structure (SMILES) | Activity |
| --- | --- |
| CC(C)[C@]12CC[C@@](C)(O1)[C@H](O)C2 (racemic) [2-Exo-hydroxy-1,4-cineole] | 0.1 mol/L |
| CC(=O)O[C@@H]1C[C@@]2(C(C)C)CC[C@@]1(C)O2 (racemic) [2-exo-acetoxy-1,4-cineole] | 0.01 mol/L |

The molecules below were run on Radish (assay: Pre-emergence herbicidal activity against Raphanus sativus var.Long scarlet (radish) seeds assessed as shoot length at 0.1 mol/l at 25 degC after 72 hr by laboratory-based agar medium bioassay relative to 1,8-Cineole).
Assay type: functional
Outline: as §1

| Structure (SMILES) | Ratio | inhibition |
| --- | --- | --- |
| CC(C)[C@]12CC[C@@](C)(O1)[C@H](O)C2 (racemic) [2-Exo-hydroxy-1,4-cineole] | 1.6 |  |
| CC(=O)O[C@@H]1C[C@@]2(C(C)C)CC[C@@]1(C)O2 (racemic) [2-exo-acetoxy-1,4-cineole] |  | Active |
| CCCC(=O)O[C@@H]1C[C@@]2(C(C)C)CC[C@@]1(C)O2 (racemic) [2-exo-butoxy-1,4-cineole] |  | Active |

Each molecule was assayed on Lolium rigidum (assay: Pre-emergence herbicidal activity against Lolium rigidum seeds assessed as root length at 0.1 mol/l at 25 degC after 72 hr by laboratory-based agar medium bioassay relative to control).
Assay type: functional
Outline: (§2)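 Solutions tested at 1 to 1 × 10^-4 mol L^-1. 10 seeds/dish, 5 randomized replicate dishes angled ~70°. Incubated 72 h at 25 °C in light. Solvent and no-solvent controls. Germination, root length and shoot length recorded.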

| Structure (SMILES) | Activity |
| --- | --- |
| CC(C)[C@]12CC[C@@](C)(O1)[C@H](O)C2 (racemic) [2-Exo-hydroxy-1,4-cineole] | 6.1% |
| CC(=O)O[C@@H]1C[C@@]2(C(C)C)CC[C@@]1(C)O2 (racemic) [2-exo-acetoxy-1,4-cineole] | 0% |

These molecules were tested on Lolium rigidum (assay: Pre-emergence herbicidal activity against Lolium rigidum seeds assessed as concentration required to suppress root growth at 25 degC after 72 hr by laboratory-based agar medium bioassay).
Assay type: functional

| Structure (SMILES) | Activity |
| --- | --- |
| CC(C)[C@]12CC[C@@](C)(O1)[C@H](O)C2 (racemic) [2-Exo-hydroxy-1,4-cineole] | 0.01 mol/L |
| CC(=O)O[C@@H]1C[C@@]2(C(C)C)CC[C@@]1(C)O2 (racemic) [2-exo-acetoxy-1,4-cineole] | 0.01 mol/L |

What follows are molecules tested on Lolium rigidum (assay: Pre-emergence herbicidal activity against Lolium rigidum seeds assessed as seed germination at 0.1 mol/l at 25 degC after 72 hr by laboratory-based agar medium bioassay relative to control).
Assay type: functional
Outline: as §2

| Structure (SMILES) | Activity |
| --- | --- |
| CC(C)[C@]12CC[C@@](C)(O1)[C@H](O)C2 (racemic) [2-Exo-hydroxy-1,4-cineole] | 21.7% |
| CC(=O)O[C@@H]1C[C@@]2(C(C)C)CC[C@@]1(C)O2 (racemic) [2-exo-acetoxy-1,4-cineole] | 0% |

What follows are molecules tested on Radish (assay: Pre-emergence herbicidal activity against Raphanus sativus var.Long scarlet (radish) seeds assessed as seed germination at 0.1 mol/l at 25 degC after 72 hr by laboratory-based agar medium bioassay relative to control).
Assay type: functional
Outline: as §2

| Structure (SMILES) | Activity |
| --- | --- |
| CC(C)[C@]12CC[C@@](C)(O1)[C@H](O)C2 (racemic) [2-Exo-hydroxy-1,4-cineole] | 2.6% |
| CC(=O)O[C@@H]1C[C@@]2(C(C)C)CC[C@@]1(C)O2 (racemic) [2-exo-acetoxy-1,4-cineole] | 4.5% |

The molecules below were run on Radish (assay: Pre-emergence herbicidal activity against Raphanus sativus var.Long scarlet (radish) seeds assessed as concentration required to suppress root growth at 25 degC after 72 hr by laboratory-based agar medium bioassay).
Assay type: functional

| Structure (SMILES) | Activity |
| --- | --- |
| CC(C)[C@]12CC[C@@](C)(O1)[C@H](O)C2 (racemic) [2-Exo-hydroxy-1,4-cineole] | 0.1 mol/L |
| CC(=O)O[C@@H]1C[C@@]2(C(C)C)CC[C@@]1(C)O2 (racemic) [2-exo-acetoxy-1,4-cineole] | 0.01 mol/L |

The molecules below were run on Lolium rigidum (assay: Pre-emergence herbicidal activity against Lolium rigidum seeds assessed as root length at 0.1 mol/l at 25 degC after 72 hr by laboratory-based agar medium bioassay relative to 1,8-Cineole).
Assay type: functional
Outline: as §1

| Structure (SMILES) | Ratio | inhibition |
| --- | --- | --- |
| CC(C)[C@]12CC[C@@](C)(O1)[C@H](O)C2 (racemic) [2-Exo-hydroxy-1,4-cineole] | 3.7 |  |
| CC(=O)O[C@@H]1C[C@@]2(C(C)C)CC[C@@]1(C)O2 (racemic) [2-exo-acetoxy-1,4-cineole] |  | Active |

The molecules below were run on Radish (assay: Pre-emergence herbicidal activity against Raphanus sativus var.Long scarlet (radish) seeds assessed as concentration required to suppress shoot growth at 25 degC after 72 hr by laboratory-based agar medium bioassay).
Assay type: functional

| Structure (SMILES) | Activity |
| --- | --- |
| CC(C)[C@]12CC[C@@](C)(O1)[C@H](O)C2 (racemic) [2-Exo-hydroxy-1,4-cineole] | 0.1 mol/L |
| CC(=O)O[C@@H]1C[C@@]2(C(C)C)CC[C@@]1(C)O2 (racemic) [2-exo-acetoxy-1,4-cineole] | 0.01 mol/L |

These molecules were tested on Lolium rigidum (assay: Pre-emergence herbicidal activity against Lolium rigidum seeds assessed as shoot length at 0.1 mol/l at 25 degC after 72 hr by laboratory-based agar medium bioassay relative to control).
Assay type: functional
Outline: as §2

| Structure (SMILES) | Activity |
| --- | --- |
| CC(C)[C@]12CC[C@@](C)(O1)[C@H](O)C2 (racemic) [2-Exo-hydroxy-1,4-cineole] | 23.1% |
| CC(=O)O[C@@H]1C[C@@]2(C(C)C)CC[C@@]1(C)O2 (racemic) [2-exo-acetoxy-1,4-cineole] | 0% |

What follows are molecules tested on Lolium rigidum (assay: Pre-emergence herbicidal activity against Lolium rigidum seeds assessed as seed germination at 0.1 mol/l at 25 degC after 72 hr by laboratory-based agar medium bioassay relative to 1,8-Cineole).
Assay type: functional
Outline: as §1

| Structure (SMILES) | Ratio | inhibition |
| --- | --- | --- |
| CC(C)[C@]12CC[C@@](C)(O1)[C@H](O)C2 (racemic) [2-Exo-hydroxy-1,4-cineole] | 1.4 |  |
| CC(=O)O[C@@H]1C[C@@]2(C(C)C)CC[C@@]1(C)O2 (racemic) [2-exo-acetoxy-1,4-cineole] |  | Active |

The molecules below were run on Radish (assay: Pre-emergence herbicidal activity against Raphanus sativus var.Long scarlet (radish) seeds assessed as shoot length at 0.1 mol/l at 25 degC after 72 hr by laboratory-based agar medium bioassay relative to control).
Assay type: functional
Outline: as §2

| Structure (SMILES) | Activity |
| --- | --- |
| CC(C)[C@]12CC[C@@](C)(O1)[C@H](O)C2 (racemic) [2-Exo-hydroxy-1,4-cineole] | 41.7% |
| CC(=O)O[C@@H]1C[C@@]2(C(C)C)CC[C@@]1(C)O2 (racemic) [2-exo-acetoxy-1,4-cineole] | 0% |

What follows are molecules tested on Lolium rigidum (assay: Pre-emergence herbicidal activity against Lolium rigidum seeds assessed as shoot length at 0.1 mol/l at 25 degC after 72 hr by laboratory-based agar medium bioassay relative to 1,8-Cineole).
Assay type: functional
Outline: as §1

| Structure (SMILES) | Ratio | inhibition |
| --- | --- | --- |
| CC(C)[C@]12CC[C@@](C)(O1)[C@H](O)C2 (racemic) [2-Exo-hydroxy-1,4-cineole] | 1.2 |  |
| CC(=O)O[C@@H]1C[C@@]2(C(C)C)CC[C@@]1(C)O2 (racemic) [2-exo-acetoxy-1,4-cineole] |  | Active |

The molecules below were run on Radish (assay: Pre-emergence herbicidal activity against Raphanus sativus var.Long scarlet (radish) seeds assessed as root length at 0.1 mol/l at 25 degC after 72 hr by laboratory-based agar medium bioassay relative to 1,8-Cineole).
Assay type: functional
Outline: as §1

| Structure (SMILES) | Ratio | inhibition |
| --- | --- | --- |
| CC(C)[C@]12CC[C@@](C)(O1)[C@H](O)C2 (racemic) [2-Exo-hydroxy-1,4-cineole] | 3.7 |  |
| CC(=O)O[C@@H]1C[C@@]2(C(C)C)CC[C@@]1(C)O2 (racemic) [2-exo-acetoxy-1,4-cineole] | 3.5 |  |
| CCCC(=O)O[C@@H]1C[C@@]2(C(C)C)CC[C@@]1(C)O2 (racemic) [2-exo-butoxy-1,4-cineole] |  | Active |

These molecules were tested on Lolium rigidum (assay: Pre-emergence herbicidal activity against Lolium rigidum seeds assessed as concentration required to suppress seed germination at 25 degC after 72 hr by laboratory-based agar medium bioassay).
Assay type: functional

| Structure (SMILES) | Activity |
| --- | --- |
| CC(C)[C@]12CC[C@@](C)(O1)[C@H](O)C2 (racemic) [2-Exo-hydroxy-1,4-cineole] | 0.1 mol/L |
| CC(=O)O[C@@H]1C[C@@]2(C(C)C)CC[C@@]1(C)O2 (racemic) [2-exo-acetoxy-1,4-cineole] | 0.1 mol/L |

Each molecule was assayed on Radish (assay: Pre-emergence herbicidal activity against Raphanus sativus var.Long scarlet (radish) seeds assessed as concentration required to suppress seed germination at 25 degC after 72 hr by laboratory-based agar medium bioassay).
Assay type: functional

| Structure (SMILES) | Activity |
| --- | --- |
| CC(C)[C@]12CC[C@@](C)(O1)[C@H](O)C2 (racemic) [2-Exo-hydroxy-1,4-cineole] | 0.1 mol/L |
| CC(=O)O[C@@H]1C[C@@]2(C(C)C)CC[C@@]1(C)O2 (racemic) [2-exo-acetoxy-1,4-cineole] | 0.01 mol/L |

The molecules below were run on Radish (assay: Pre-emergence herbicidal activity against Raphanus sativus var.Long scarlet (radish) seeds assessed as root length at 0.1 mol/l at 25 degC after 72 hr by laboratory-based agar medium bioassay relative to control).
Assay type: functional
Outline: as §2

| Structure (SMILES) | Activity |
| --- | --- |
| CC(C)[C@]12CC[C@@](C)(O1)[C@H](O)C2 (racemic) [2-Exo-hydroxy-1,4-cineole] | 9.9% |
| CC(=O)O[C@@H]1C[C@@]2(C(C)C)CC[C@@]1(C)O2 (racemic) [2-exo-acetoxy-1,4-cineole] | 2.7% |
